Converted amounts (≈) assume the structure as drawn.
Columns and labels:
[1] = tested on: Candida albicans; test: Antimicrobial activity against Candida albicans by broth microdilution assay; format: functional
[2] = Selectivity ratio of MIC for Mycobacterium tuberculosis H37Rv to MIC for Bacillus anthracis; format: functional
[3] = tested on: Bacillus anthracis; test: Antimicrobial activity against Bacillus anthracis; format: functional
Procedure, shortened: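 Compounds tested over 100 µg/mL down to 48.8 ng/mL. MIC taken as the lowest concentration preventing visible bacterial growth.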

[4] = tested on: Mycobacterium tuberculosis; test: Antimicrobial activity against Mycobacterium tuberculosis H37Rv by microplate Alamar blue assay; format: functional
Procedure, shortened: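 Virulent H37Rv strain in a microplate Alamar blue assay. MIC defined as the lowest concentration giving at least 90% growth inhibition.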

[5] = tested on: Staphylococcus aureus; test: Antimicrobial activity against Staphylococcus aureus by broth microdilution assay; format: functional
[6] = tested on: Mycolicibacterium smegmatis; test: Antimicrobial activity against Mycobacterium smegmatis by broth microdilution assay; format: functional
[7] = tested on: Vero; test: Cytotoxicity against african green monkey Vero cells; format: cell-based; details: Chlorocebus sabaeus

Compound | MIC [1] [µM] | Ratio [2] | MIC [3] [µM] | MIC [4] [µM] | MIC [5] [µM] | MIC [6] [µM] | IC50 [7] [µM]
[C-]#[N+][C@@H]1[C@@H]2c3c[nH]c4cccc(c34)C(C)(C)[C@H]2C[C@@H](Cl)[C@]1(C)C=C [HAPALINDOLE G] | > 128 | 50 | > 128 | 6.8 (≈ 2.3 µg/mL) | > 128 | 34 (≈ 11.5 µg/mL) | > 128
COc1c(N2C[C@@H]3CCCN[C@@H]3C2)c(F)cc2c(=O)c(C(=O)O)cn(C3CC3)c12 [MOXIFLOXACIN] |  |  |  |  |  | 0.7 (≈ 0.281 µg/mL) | 
GENTAMICIN |  |  |  |  | 1.4 |  | 
[C-]#[N+][C@]12C=CC(C)(C)c3[nH]c4cccc5c4c3[C@]1(O)[C@H](CC[C@]2(C)C=C)C5(C)C [AMBIGUINE L ISONITRILE] | < 1 |  | 16.2 (≈ 6.26 µg/mL) | 11.7 (≈ 4.52 µg/mL) | 10.5 (≈ 4.06 µg/mL) | 29.3 (≈ 11.3 µg/mL) | 44.6
[C-]#[N+][C@]12[C@@H](O)[C@H](O)C(C)(C)c3[nH]c4cccc5c4c3[C@]1(O)[C@H](C[C@@H](Cl)[C@]2(C)C=C)C5(C)C [AMBIGUINE F ISONITRILE] |  |  |  | 61.2 (≈ 27.8 µg/mL) |  |  | 57.9
O=C(O)c1cn(C2CC2)c2cc(N3CCNCC3)c(F)cc2c1=O [CIPROFLOXACIN] |  |  | 0.2 (≈ 0.0663 µg/mL) |  |  |  | 
[C-]#[N+][C@]12[C@H](O)C(=O)C(C)(C)c3[nH]c4cccc5c4c3[C@]1(O)[C@H](C[C@@H](Cl)[C@]2(C)C=C)C5(C)C [AMBIGUINE O ISONITRILE] |  |  | 13.8 (≈ 6.25 µg/mL) |  |  |  | 80.7
[C-]#[N+][C@]12C[C@@H](O)C(C)(C)c3[nH]c4cccc5c4c3[C@]1(O)[C@H](CC[C@]2(C)C=C)C5(C)C [AMBIGUINE N ISONITRILE] | < 1 |  | 30.9 (≈ 12.5 µg/mL) | 27.1 (≈ 11 µg/mL) | 5.5 (≈ 2.23 µg/mL) | 48.8 (≈ 19.7 µg/mL) | 118
[C-]#[N+][C@@H]1[C@@H]2c3c(C(C)(C)C=C)[nH]c4cccc(c34)C(C)(C)[C@H]2C[C@@H](Cl)[C@]1(C)C=C [AMBIGUINE A ISONITRILE] | < 1 |  | 1 (≈ 0.407 µg/mL) | 46.7 (≈ 19 µg/mL) | 1.8 (≈ 0.733 µg/mL) | 14.8 (≈ 6.02 µg/mL) | 26
CO[C@H]1/C=C/O[C@@]2(C)Oc3c(C)c(O)c4c(O)c(c(/C=N/N5CCN(C)CC5)c(O)c4c3C2=O)NC(=O)/C(C)=C\C=C\[C@H](C)[C@H](O)[C@@H](C)[C@@H](O)[C@@H](C)[C@H](OC(C)=O)[C@@H]1C [RIFAMPIN] |  |  |  | 0.1 (≈ 0.0823 µg/mL) |  |  | 97.9
[C-]#[N+][C@]12C=CC(C)(C)c3[nH]c4cccc5c4c3[C@]1(O)[C@H](C[C@@H](Cl)[C@]2(C)C=C)C5(C)C [AMBIGUINE K ISONITRILE] | < 0.9 |  | 7.4 (≈ 3.12 µg/mL) | 6.6 (≈ 2.78 µg/mL) | 4.6 (≈ 1.94 µg/mL) | 23.7 (≈ 9.98 µg/mL) | 53.2
[C-]#[N+][C@]12C[C@@H](O)C(C)(C)c3[nH]c4cccc5c4c3[C@]1(O)[C@H](C[C@@H](Cl)[C@]2(C)C=C)C5(C)C [AMBIGUINE M ISONITRILE] | 1.1 (≈ 0.483 µg/mL) |  | 28.5 (≈ 12.5 µg/mL) | 7.5 (≈ 3.29 µg/mL) | 4.7 (≈ 2.06 µg/mL) | 25.8 (≈ 11.3 µg/mL) | 79.8
[C-]#[N+][C@]12[C@H]3O[C@H]3C(C)(C)c3[nH]c4cccc5c4c3[C@]1(O)[C@H](C[C@@H](Cl)[C@]2(C)C=C)C5(C)C [AMBIGUINE E ISONITRILE] | < 0.9 |  | 3.6 (≈ 1.57 µg/mL) | 21 (≈ 9.18 µg/mL) | 1.5 (≈ 0.655 µg/mL) | 1.4 (≈ 0.612 µg/mL) | 42.6
[C-]#[N+][C@@H]1[C@H]2c3c[nH]c4cccc(c34)C(C)(C)[C@@H]2CC[C@]1(C)C=C [HAPALINDOLE H] | 5.1 (≈ 1.55 µg/mL) |  | > 128 | 58.8 (≈ 17.9 µg/mL) | > 128 | 39.6 (≈ 12.1 µg/mL) | > 128
CC(=O)N1CCN(c2ccc(OCC3COC(Cn4ccnc4)(c4ccc(Cl)cc4Cl)O3)cc2)CC1 (stereo not given) [KETOCONAZOLE] | 0.03 (≈ 0.0159 µg/mL) |  |  |  |  |  | 
[C-]#[N+][C@@H]1[C@]2(O)c3c(C(C)(C)C=C)[nH]c4cccc(c34)C(C)(C)[C@H]2CC[C@]1(C)C=C [AMBIGUINE C ISONITRILE] | < 1 |  | 16.1 (≈ 6.26 µg/mL) | 7 (≈ 2.72 µg/mL) | 7.4 (≈ 2.88 µg/mL) | 59.6 (≈ 23.2 µg/mL) | 78.3
[C-]#[N+][C@H]1[C@@](C)(C=C)[C@H](Cl)C[C@@H]2C(C)(C)c3cccc4[nH]c(C(C)(C)C=C)c(c34)[C@]21O [AMBIGUINE B ISONITRILE] | 1.7 (≈ 0.719 µg/mL) |  | 3.7 (≈ 1.57 µg/mL) |  | 10.9 (≈ 4.61 µg/mL) | 27.8 (≈ 11.8 µg/mL) | 58.6
